Sampled rows, rich in hits. Any-hit rate of the full collection: about 4.9%.
APP 5'UTR act: activators of APP 5'UTR luciferase reporter, primary screen, SH-SY5Y cells. SH-SY5Y APP 5'UTR luciferase reporter, luminescence; zero percent = DMSO vehicle wells. activation, % at 2 µM. 190,000 compounds, 1% hits. AID 1276, 2008;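 active means activation above a set limit, based on mean plus 3 SD of controls, cut at about 140% in these data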
STAT1 blocker: STAT1 signaling inhibitors, primary screen, cell-based, HTS, luciferase reporter; inhibition, % at 5.5 µM; 200,000 compounds, 0.35% hits; NIH 3T3 STAT1-luciferase reporter, IFN-gamma, luminescence;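 active means inhibition above a set limit, the mean inhibition across all tested compounds plus 3 SD, cut at about 34% in these data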;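 further: 0% = IFN-gamma with DMSO and 100% = IFN-gamma with 300 µM nifuroxazide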
STAT3 act: IL-6 driven STAT3 reporter potentiators, primary screen, U3A cells, luciferase, luminescence, MLSCN library; IL-6 STAT3-luciferase reporter; 100% = signal with IL-6 EC80 alone; AID 871, 2007; activation (% of control), % at 5.6 µM; 190,000 compounds, 0.91% hits;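 active means activation above the screen-wide mean of compound activation plus 3 SD, cut at about 130% in these data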;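 further: 0% = background luminescence of wells with medium and substrate only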
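Assay system – human STAT1-deficient U3A cells with stable STAT3-luciferase reporter · Also added – IL-6 (33 ng/mL) · Schedule – compound 1 h, then IL-6 6 h at 37 °C · Technique – reporter luminescence signal · Evaluation – % activation versus median of IL-6-stimulated wells · Benchmarks – IL-6-only wells as 100% reference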
STAT3 blocker: IL-6 driven STAT3 reporter inhibitors, primary screen, U3A cells, luciferase, luminescence, MLSCN library | 190,000 compounds, 0.89% hits | inhibition, % at 5.5 µM | IL-6 STAT3-luciferase reporter; host cell line lacks STAT1;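 active means inhibition above the mean inhibition across all screened compounds plus 3 SD, cut at about 44% in these data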;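 further: 0% = DMSO only wells and 100% = 100 µM nifuroxazide control wells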
NF-kB neuron act: activators of NF-kB expression in neurons, primary screen, cell-based, HTS; human neuronal cells, NF-kB reporter expression; stronger effect = higher value; AID 1239, 2008; fold change at 12.5 µM; 190,000 compounds, 1.6% hits; in the data active means fold change above about 3.3
STAT1 act: STAT1 signaling activators, primary screen, cell-based, HTS, luciferase reporter; NIH 3T3 STAT1-luciferase reporter, IFN-gamma, luminescence; 100% = IFN-gamma alone, no compound; activation (% of control), % at 5.5 µM; 200,000 compounds, 2.6% hits; AID 932, 2007;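 active means activation above the screen-wide mean activation plus 3 SD, cut at about 130% in these data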;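 further: raw ratio to IFN-gamma control signal so 100% means no change and 0% no light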
Numbers without * were called inactive.

CCc1ccc(N(CC(=O)Nc2ccccc2C(=O)N2CCOCC2)S(C)(=O)=O)cc1 was read as APP 5'UTR act 3, STAT1 blocker -7, STAT3 act 106, STAT3 blocker -10, NF-kB neuron act 0.97 and STAT1 act 106.
Screening Cc1ccc(-c2nn(-c3ccccc3)cc2CSC(=N)N)cc1 returned APP 5'UTR act 16, STAT1 blocker -2, STAT3 act 103, STAT3 blocker -3, NF-kB neuron act 4.9* and STAT1 act 102.
Screening COc1cc(OC)c(OC)cc1/C=C/c1cc(C(F)(F)F)[nH]c(=O)n1 returned APP 5'UTR act -5, STAT1 blocker 8, STAT3 act 94, STAT3 blocker 11, NF-kB neuron act 1 and STAT1 act 92.
For C=CCOC(=O)c1[nH]c2c(c1C)C(=O)CC(c1cc(OC)c(OC)c(OC)c1)C2 (configuration not stated) the results were APP 5'UTR act 12, STAT1 blocker 42*, STAT3 act 63, STAT3 blocker 46*, NF-kB neuron act 0.71 and STAT1 act 61.
For OC1(c2ccccc2F)CCN(Cc2nnnn2Cc2ccc(F)cc2)CC1 the results were APP 5'UTR act 10, STAT1 blocker -8, STAT3 act 104, STAT3 blocker 0, NF-kB neuron act 0.88 and STAT1 act 106.
Screening COc1ccc2occ(C(=O)c3cccs3)c2c1 returned APP 5'UTR act 55, STAT1 blocker -31, STAT3 act 109, STAT3 blocker -4, NF-kB neuron act 4.3* and STAT1 act 128.
For O=C(Nc1nc(-c2ccc(Cl)cc2)cs1)C1CCCO1 (configuration not stated) the results were APP 5'UTR act 36, STAT1 blocker -33, STAT3 act 92, STAT3 blocker 16, NF-kB neuron act 2.5 and STAT1 act 131*.
Cc1ccc(-n2nc(C)c3c2OC(N)=C(C#N)C3c2ccc(C)o2)cc1 (configuration not stated) was read as APP 5'UTR act -2, STAT1 blocker -8, STAT3 act 126, STAT3 blocker -29, NF-kB neuron act 0.9 and STAT1 act 99.
Oc1ccc(CN2CCc3ccccc3C2)c2cccnc12 was read as APP 5'UTR act -87, STAT1 blocker 7, STAT3 act 94, STAT3 blocker 8, NF-kB neuron act 5.2* and STAT1 act 93.
`CCOC(=O)c1c(C)[nH]c(N=Nc2ccccc2)c1C` gave APP 5'UTR act 63, STAT1 blocker -30, STAT3 act 104, STAT3 blocker 4, NF-kB neuron act 3.5* and STAT1 act 127.
For Cc1cc(NC(=O)CS(=O)(=O)Cc2ccccc2)no1 the results were APP 5'UTR act -23, STAT1 blocker -5, STAT3 act 92, STAT3 blocker 14, NF-kB neuron act 1.1 and STAT1 act 104.
Screening COCCNC(=O)CSc1nc2nn(-c3ccccc3)c(=O)c-2c2n1CCCCC2 returned APP 5'UTR act 15, STAT1 blocker 3, STAT3 act 89, STAT3 blocker 18, NF-kB neuron act 1 and STAT1 act 97.
Screening CCOC(=O)c1c(C)[nH]c(C(=O)OCCOc2ccc(Cl)cc2)c1C returned APP 5'UTR act 18, STAT1 blocker 4, STAT3 act 103, STAT3 blocker 0, NF-kB neuron act 1.1 and STAT1 act 97.
COc1ccccc1N/N=C/c1ccc2c(c1)OCO2 was read as APP 5'UTR act 3, STAT1 blocker 51*, STAT3 act 40, STAT3 blocker 72*, NF-kB neuron act 1.1 and STAT1 act 55.
`CCn1ccnc1CN1CCc2c([nH]c3ccccc23)C1CC(C)C` (configuration not stated) gave APP 5'UTR act 9, STAT1 blocker 2, STAT3 act 122, STAT3 blocker -23, NF-kB neuron act 0.64 and STAT1 act 96.
`CC(=O)Nc1ccc(S(=O)(=O)Nc2cccc(-c3nc4ccccc4o3)c2)cc1` gave APP 5'UTR act 2, STAT1 blocker 0, STAT3 act 82, STAT3 blocker 27, NF-kB neuron act 0.95 and STAT1 act 100.
For N#CC(c1cccc(Cl)c1)c1ccc2c(C(F)(F)F)cc(C(F)(F)F)nc2n1 (configuration not stated) the results were APP 5'UTR act -9, STAT1 blocker 61*, STAT3 act 29, STAT3 blocker 86*, NF-kB neuron act 0.95 and STAT1 act 47.
For CCN(CC)c1ccc(NC(=O)c2ccco2)cc1 the results were APP 5'UTR act 164*, STAT1 blocker -28, STAT3 act 88, STAT3 blocker 20, NF-kB neuron act 5.2* and STAT1 act 127.
CCn1c(CC(=O)Nc2ccccc2)n[nH]c1=S was read as APP 5'UTR act -1, STAT1 blocker 6, STAT3 act 92, STAT3 blocker 11, NF-kB neuron act 1.8 and STAT1 act 93.
Screening O=c1cc(-c2ccccc2)[nH]c2ccc(F)cc12 returned APP 5'UTR act -92, STAT1 blocker -8, STAT3 act 117, STAT3 blocker -23, NF-kB neuron act 2.8 and STAT1 act 107.
`O=C(COc1ccccc1Cl)Nc1ccc2c(c1)OCCO2` gave APP 5'UTR act 190*, STAT1 blocker -17, STAT3 act 99, STAT3 blocker 7, NF-kB neuron act 2.8 and STAT1 act 116.
`O=C(c1nc2ccccn2c1CN1CCCC(OCc2ccccc2)C1)N1CCCC1` (configuration not stated) gave APP 5'UTR act 7, STAT1 blocker 18, STAT3 act 100, STAT3 blocker 4, NF-kB neuron act 1.4 and STAT1 act 82.
For CCn1cnc2cc(NC(=O)c3ccco3)ccc21 the results were APP 5'UTR act 53, STAT1 blocker -33, STAT3 act 98, STAT3 blocker 6, NF-kB neuron act 2.9 and STAT1 act 135*.
`COc1cccc(-c2nnc(NC(=O)c3cccs3)s2)c1` gave APP 5'UTR act 41, STAT1 blocker -44, STAT3 act 91, STAT3 blocker 17, NF-kB neuron act 1.8 and STAT1 act 138*.
`CCOc1ccc(/C=C/C(=O)Nc2cccc(C(C)=O)c2)cc1` gave APP 5'UTR act 25, STAT1 blocker -40, STAT3 act 95, STAT3 blocker 9, NF-kB neuron act 1.5 and STAT1 act 136*.
For CCCCC(=O)Nc1cc(Cl)ccc1C(=O)O the results were APP 5'UTR act -7, STAT1 blocker -3, STAT3 act 98, STAT3 blocker 10, NF-kB neuron act 1.6 and STAT1 act 101.
`CC1(C)CC(NC(=S)Nc2ccc(S(N)(=O)=O)cc2)CC(C)(C)N1` gave APP 5'UTR act 6, STAT1 blocker 4, STAT3 act 97, STAT3 blocker 8, NF-kB neuron act 1 and STAT1 act 98.
